This is an account of results in ChEMBL document CHEMBL1145555, “Combination of virtual screening and high throughput gene profiling for identification of novel liver X receptor modulators” (2008).

Activity calls are given as the source filed them. The calls are words filed in the database; no cut-off is given here.

Test [1] deals with THP-1. Nature of the test: Induction of IL6 gene expression in human THP1 cells at 10 uM by array plate mRNA assay. Format: functional. A digest of the protocol:
(§1)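 Multiplex quantitative nuclease protection assay (ArrayPlate mRNA) of LXR-regulated genes, run at the same time as housekeeping genes. Compounds were tested at 10 µM alongside a negative control compound. CV% generally below 20%.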

Test [2] has as its system THP-1. Nature of the test: Induction of LXRalpha gene expression in human THP1 cells at 10 uM by array plate mRNA assay. Type of test: functional. In a few lines:
as §1

For test [3], the system named is THP-1. Nature of the test: Induction of B2M gene expression in human THP1 cells at 10 uM by array plate mRNA assay. Type of test: functional. A digest of the protocol:
as §1

The subject of test [4] is THP-1. Nature of the test: Induction of TBP gene expression in human THP1 cells at 10 uM using by array plate mRNA assay. Format: functional. In a few lines: as §1
For test [5], the system named is THP-1. Nature of the test: Induction of NR1H2 gene expression in human THP1 cells at 10 uM by array plate mRNA assay. Type of test: functional. In a few lines: as §1
Test [6] relates to THP-1. Nature of the test: Induction of SREBP1c gene expression in human THP1 cells at 10 uM by array plate mRNA assay. Type of test: functional. A digest of the protocol:
as §1

Test [7] relates to THP-1. Nature of the test: Induction of ACTB gene expression in human THP1 cells at 10 uM by array plate mRNA assay. Type of test: functional. A digest of the protocol: as §1
Test [8] has as its system THP-1. Nature of the test: Induction of ABCA1 gene expression in human THP1 cells at 10 uM by array plate mRNA assay. Type of test: functional. A digest of the protocol: as §1
Test [9] has as its system THP-1. Nature of the test: Induction of ABCG1 gene expression in human THP1 cells at 10 uM by array plate mRNA assay. Type of test: functional. In a few lines: as §1
Test [10] deals with THP-1. Nature of the test: Induction of HDS11B1 gene expression in human THP1 cells at 10 uM using Array plate mRNA assay. Type of test: functional. In a few lines:
as §1

Test [11] deals with THP-1. Nature of the test: Induction of Cox2 gene expression in human THP1 cells at 10 uM by array plate mRNA assay. Format: functional. In a few lines:
as §1

The target of test [12] is T1, Oxysterols receptor LXR-beta (Homo sapiens) (UniProt P55055).
T1 sequence (whole entry): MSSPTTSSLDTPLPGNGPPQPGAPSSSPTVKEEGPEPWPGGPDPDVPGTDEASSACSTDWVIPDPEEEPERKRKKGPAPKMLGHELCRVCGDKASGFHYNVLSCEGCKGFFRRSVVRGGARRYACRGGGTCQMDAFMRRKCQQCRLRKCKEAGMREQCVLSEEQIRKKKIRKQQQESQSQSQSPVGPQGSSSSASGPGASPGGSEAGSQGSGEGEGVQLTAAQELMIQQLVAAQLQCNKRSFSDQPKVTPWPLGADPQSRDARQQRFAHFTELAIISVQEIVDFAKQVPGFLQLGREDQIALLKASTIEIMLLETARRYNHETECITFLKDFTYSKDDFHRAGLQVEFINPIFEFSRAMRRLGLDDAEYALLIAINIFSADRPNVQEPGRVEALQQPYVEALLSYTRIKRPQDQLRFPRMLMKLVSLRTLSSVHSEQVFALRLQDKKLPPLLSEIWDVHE
Nature of the test: Agonist activity at human LXRbeta by SRC1 cofactor recruitment assay. Format: functional. A digest of the protocol:
(§2)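 HTRF coactivator recruitment: His-tagged human LBD (LXRα 2 nM or LXRβ 1 nM) incubated with compound, 20 nM biotin-SRC1 peptide, 5 nM streptavidin-allophycocyanin and Eu-anti-His antibody (1 nM for α, 0.5 nM for β). Incubated 1 h at room temperature with shaking. EC50 taken from the 665/615 nm time-resolved fluorescence ratio.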

Test [13] relates to THP-1. Nature of the test: Induction of FASN gene expression in human THP1 cells at 10 uM by array plate mRNA assay. Format: functional. A digest of the protocol: as §1
The test system of test [14] is THP-1. Nature of the test: Induction of SCD1 gene expression in human THP1 cells at 10 uM by array plate mRNA assay. Format: functional. In a few lines: as §1
The subject of test [15] is THP-1. Nature of the test: Induction of APOE gene expression in human THP1 cells at 10 uM by array plate mRNA assay. Format: functional. A digest of the protocol: as §1
In test [16] the test system is THP-1. Nature of the test: Induction of cholesterol efflux in human THP1 cells. Type of test: functional, cell-based. In a few lines: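 THP-1 cells differentiated to macrophages with 200 nM PMA for 30 h. Labelled 18 h with 0.6 µCi [1,2-3H]cholesterol plus 16 µg/mL acLDL and PMA. Treated with compound 6 h in serum-free medium with 2 mg/mL BSA, then 18 h more with 5 µg/mL apoA-I plus compound. Supernatant radioactivity expressed as fold over vehicle. Mean of triplicates, single experiment.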

The subject of test [17] is HepG2. Nature of the test: Induction of lipogenesis in human HepG2 cells after 24 hrs. Type of test: functional, cell-based. A digest of the protocol: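 HepG2 cells pretreated with compound or vehicle for 24 h, then given 1 µCi [14C]glycerol for a further 48 h. Cellular triglycerides extracted, resolved by TLC and quantified by phosphorimaging. Reported as fold induction over vehicle. Mean of triplicates, single experiment.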

In test [18] the target is T2, Oxysterols receptor LXR-alpha (Homo sapiens) (UniProt Q13133).
T2 sequence (whole entry): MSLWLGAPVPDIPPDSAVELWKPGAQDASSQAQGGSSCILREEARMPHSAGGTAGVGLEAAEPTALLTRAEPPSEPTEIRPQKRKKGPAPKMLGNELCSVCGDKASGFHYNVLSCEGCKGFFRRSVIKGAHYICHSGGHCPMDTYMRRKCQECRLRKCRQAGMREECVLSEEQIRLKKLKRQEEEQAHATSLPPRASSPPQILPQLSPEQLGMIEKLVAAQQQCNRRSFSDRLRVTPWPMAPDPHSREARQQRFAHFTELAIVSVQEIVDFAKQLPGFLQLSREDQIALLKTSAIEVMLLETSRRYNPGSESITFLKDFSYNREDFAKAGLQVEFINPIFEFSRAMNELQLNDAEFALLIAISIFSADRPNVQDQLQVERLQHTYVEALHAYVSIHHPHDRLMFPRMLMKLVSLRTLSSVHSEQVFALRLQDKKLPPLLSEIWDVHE
Nature of the test: Agonist activity at human LXRalpha by SRC1 cofactor recruitment assay. Type of test: functional. A digest of the protocol:
as §2

With `C[C@@H]1C2Cc3ccc(O)cc3[C@]1(C)CCCN2CCc1ccccc1`, the Activity came out at 0.91 in test [1]; 3.93 in test [2]; 1.05 in test [3]; 1.19 in [4]; 1.16 in [5]; 4.05 in [6]. The Activity in test [7] was found to be 0.93; in test [8], 4.53; in test [9], 13.56; in test [10] it was 1.43; in test [11], 1.2; in test [13] it was 1.75. The values for the Activity in [14] and in test [15] were 4.76 and 3.34, respectively. In addition, the outcome in test [12], in test [16], in [17] and in test [18] was Active.

For the compound `O=C(O)Cc1cccc(OCCCN(Cc2cccc(C(F)(F)F)c2Cl)CC(c2ccccc2)c2ccccc2)c1`, the Activity amounted to 1.02 in [1]; 4.7 in [2]; 1.18 in test [3]; 1.25 in [4]; 1.22 in [5]; 5.28 in [6]. Further, the Activity in [7] came out at 0.89; in [8] it was 10.04; in test [9], 24.92; in test [10], 0.8; in test [11], 1.2; in test [13] it was 3.77. The Activity turned out to be 12.82 in [14] and 4.13 in test [15].

`O=S(=O)(c1ccccc1)N(CC(F)(F)F)c1ccc(C(O)(C(F)(F)F)C(F)(F)F)cc1` [T091317]: the Activity in [1] came out at 1.78; in test [2], 4.56; in [3], 1.17; in [4], 1.05; in test [5], 1.17; in test [6], 4.09. Further, the Activity in [7] is reported as 0.93; in [8] it was 5.9; in test [9] it was 15.05; in test [10], 1.26; in test [11] it was 0.93; in test [13], 2.59. Besides, the Activity in test [14] was 8.16; in test [15], 4.2.

In the case of `C[C@H](CC[C@@H]1OC1(C)C)[C@H]1CC[C@H]2[C@@H]3CC=C4C[C@@H](O)CC[C@]4(C)[C@H]3CC[C@]12C` [24(S),25-EPOXYCHOLESTEROL], the Activity was determined as 0.82 in test [1]; 3.41 in test [2]; 1.25 in test [3]; 0.99 in test [4]; 1.09 in test [5]; 2.05 in test [6]. Also, the Activity in test [7] is 0.9; in [8], 5.59; in test [9] it was 9.91; in [10] it was 0.79; in [11] it was 1.35; in test [13], 0.89. Besides, the Activity in test [14] stood at 1.17; in [15], 2.61.
